Screening results deposited in PubChem by several laboratories.
APP 5UTR inh = APP translation inhibition; SH-SY5Y APP 5'UTR-luciferase reporter, luminescence; inhibition, % at 2 µM; 190,000 compounds, 0.82% hits; AID 1285;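 active = inhibition above a set limit, derived from the sample mean plus 3 SD, cut at about 45% in these data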
APP 5'UTR act = APP 5'UTR luciferase reporter activation; SH-SY5Y APP 5'UTR luciferase reporter, luminescence; zero percent = DMSO vehicle wells; activation, % at 2 µM; 190,000 compounds, 1% hits;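 active = activation above a set limit, based on mean plus 3 SD of controls, cut at about 140% in these data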
STAT1 activator = activators of IFN-gamma induced STAT1 signaling; NIH 3T3 STAT1-luciferase reporter, luminescence; 100% = IFN-gamma alone, no compound; activation (% of control), % at 5.5 µM; 200,000 compounds, 2.6% hits;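 active = activation above the screen-wide mean activation plus 3 SD, cut at about 130% in these data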;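 note: raw ratio to IFN-gamma control signal so 100% means no change and 0% no light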
NF-kB expr up = raises NF-kB expression in human neuronal cells; NF-kB reporter expression; stronger effect = higher value; fold change at 12.5 µM; AID 1239; 190,000 compounds, 1.6% hits; in the data active = fold change above about 3.3
FLuc act counter = affects firefly luciferase, flagging false hits in luciferase stimulation screens; P08659; ATPlite luciferase biochemical, luminescence, 10 min; 0 = ATP-free wells, 1 = DMSO control; activation factor at 10 µM; 200,000 tested, under 10 active; AID 1027;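 active = luciferase activation factor, scaled between plate controls, of at least 2 with compound at 10 µM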
Target sequence (P08659 whole entry, looked up): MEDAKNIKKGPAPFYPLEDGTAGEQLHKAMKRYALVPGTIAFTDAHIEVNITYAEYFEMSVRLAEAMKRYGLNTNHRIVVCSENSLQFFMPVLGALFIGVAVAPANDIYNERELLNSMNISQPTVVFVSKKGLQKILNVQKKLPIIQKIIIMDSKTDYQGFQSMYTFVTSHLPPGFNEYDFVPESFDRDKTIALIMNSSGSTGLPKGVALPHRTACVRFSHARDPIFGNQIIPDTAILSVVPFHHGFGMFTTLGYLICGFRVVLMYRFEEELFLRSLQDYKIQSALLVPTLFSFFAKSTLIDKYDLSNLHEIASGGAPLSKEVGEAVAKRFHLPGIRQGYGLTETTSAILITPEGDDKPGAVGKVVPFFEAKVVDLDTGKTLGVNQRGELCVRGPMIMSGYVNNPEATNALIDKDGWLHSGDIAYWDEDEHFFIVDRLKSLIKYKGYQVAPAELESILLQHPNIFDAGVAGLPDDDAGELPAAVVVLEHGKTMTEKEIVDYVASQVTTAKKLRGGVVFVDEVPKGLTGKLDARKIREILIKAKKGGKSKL
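Material: Luciferase/luciferin reagent mix | Doses: Test compounds dosed from 2 mM stocks in 100% DMSO | Timing: 10 min incubation after luciferase reagent addition, room temperature | Measured by: Luminescence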
FLuc inh counter = Photinus pyralis luciferase inhibition counter-screen | P08659 | ATPLite firefly luciferase biochemical luminescence, 10 min | inhibition, % at 10 µM | 200,000 compounds, 1.5% hits | AID 1006;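 active = inhibition above about 50% when tested at 10 µM, limit read from the data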
STAT1 act conf = confirmation of STAT1 signaling activators | shares compounds with STAT1 activator | NIH 3T3 STAT1-luciferase reporter, IFN-gamma potentiation, luminescence; 100% = IFN-gamma EC80 alone, no compound | activation (% of control), % at 5.7 µM | 1,200 compounds, 97% hits | AID 1262;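 active = activation above a set limit carried over from the earlier primary STAT1 screen, cut at about 140% in these data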;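 note: simple ratio to median IFN-gamma plus DMSO wells so 0% means no light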
NFkB act = counter-screen for STAT1 activators: NF-kappaB activation; shares compounds with STAT1 activator; AID 1306; activation (% of control), % at 5.7 µM; 1,200 compounds, 43% hits; HEK293T NF-kB luciferase reporter, TNF-alpha stimulated, luminescence; 100% = TNF-alpha with vehicle only;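 active = activation above the mean of solvent-only control wells plus 3 SD, set per campaign, cut at about 130% in these data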;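 note: TNF-alpha given at a submaximal dose yielding about 80% of full reporter signal; values are well signal over median control so 100% means no change and 0% no light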
STAT3 act STAT1c = counter-screen for STAT1 activators: human STAT3 activation; AID 1316; 1,200 compounds, 46% hits; activation (% of control), % at 5.7 µM; U3A cells STAT3-luciferase reporter, IL-6, luminescence; cells lack STAT1; 100 = IL-6 alone, no compound effect; shares compounds with STAT1 activator;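 active = activation above the solvent-only control well mean plus 3 SD, set per plate batch, cut at about 110% in these data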;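 note: 0% = no luminescence and 100% = median IL-6 plus DMSO wells; higher means more STAT3 reporter activation so hits are non-selective activators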
An asterisk follows results filed as active; x = no result shown. Only some compounds are listed: those with a hit (about 4.8% of all), similar ones and a draw of the others.

SMILES	APP 5UTR inh	APP 5'UTR act	STAT1 activator	NF-kB expr up	FLuc act counter	FLuc inh counter	STAT1 act conf	NFkB act	STAT3 act STAT1c
COc1ccc(CCNC(=O)c2ccc(-c3ccc([N+](=O)[O-])cc3Cl)o2)cc1	5.9	-5.9	95.5	1.12	1.1	-11.5	x	x	x
Cc1c(C(=O)N(C)C)sc2nc(-c3ccccn3)[nH]c(=O)c12	-2.3	2.3	109.8	1.38	0.9	7.8	x	x	x
COC(=O)C(Cc1ccc(O)cc1)NC(=O)C(CC(=O)OC(C)(C)C)NC(=O)OC(C)(C)C (stereo not given)	18.9	-18.9	106.6	1.19	1.1	-10.6	x	x	x
N=C1CCCN1CC(=O)c1ccc(Br)cc1	-22.0	22.0	123.2	1.58	1.1	-6.6	x	x	x
Cc1cc(NCCOCCO)n2ncc(-c3ccc(Cl)cc3)c2n1	-151.7	151.7*	176.7*	3.65*	0.7	34.1	264.7*	134.8*	132.6*
O=C(/C=C/c1cccs1)c1ccc(NC(=O)c2cccc(Br)c2)cc1	-18.1	18.1	100.5	1.19	1	-1.6	x	x	x
O=C(NC1CC1)C1=C[C@@H](c2csc3ccccc23)C[C@@H](OCc2ccc(CO)cc2)O1	-12.6	12.6	99.3	1.02	1	-3.3	x	x	x
C=CCNc1ncnc2c1cnn2-c1ccc(Cl)cc1	-239.3	239.3*	177.3*	5.39*	0.6	39.0	266.0*	132.8	107.5
O=C(CC(c1ccco1)S(=O)(=O)c1ccccc1)c1ccccc1 (stereo not given)	-19.6	19.6	103.5	1.93	0.7	26.5	x	x	x
CCOc1ccc(OCc2cccc(C(=O)N3CCCC3)c2)cc1	-117.1	117.1	68.2	2.26	0.6	43.0	x	x	x
CCN(CC)c1ccc(/C=N/N(c2ccccc2)c2ccccc2)c(O)c1	-4.3	4.3	95.3	1.57	1	-1.7	x	x	x
CC1CCc2c(sc(NC(=O)C3CCCO3)c2C#N)C1 (stereo not given)	-143.7	143.7*	153.5*	4.62*	0.9	14.6	168.5*	134.0*	114.5*
CCCc1nn(C)c(C(=O)Nc2ccccc2)c1Cl	-155.9	155.9*	170.4*	0.6	0.8	22.4	199.3*	132.4	105.2
N#Cc1ccsc1NC(=O)COC(=O)c1ccc(NC(N)=O)cc1	-128.1	128.1	165.7*	1.13	0.9	5.7	198.9*	137.4*	141.0*
Cc1cccn2c(NC(=O)c3cccs3)c(-c3ccccc3)nc12	17.1	-17.1	100.1	0.95	1	-3.5	x	x	x
S=C(c1ccc(-c2ccc(Br)cc2)o1)N1CCCCC1	-158.7	158.7*	169.5*	5.64*	0.4	59.2*	210.5*	145.2*	113.7*
O=C(N/N=C/c1cccc([N+](=O)[O-])c1)c1ccccc1-n1cccc1	-9.9	9.9	90.5	1.06	1	-1.6	x	x	x
O=C(Nc1ccc2c(c1)OCO2)c1ccc(Br)s1	-161.8	161.8*	181.3*	10.1*	0.4	60.9*	203.5*	130.9	131.6*
CCOc1ccc2c(c1)sc(=NC(=O)C1CC1)n2C	-56.3	56.3	150.2*	2.98	0.6	37.4	x	x	x
c1ccc(-n2nnc(-c3cccnc3)n2)cc1	-17.8	17.8	151.6*	2.38	0.8	24.8	164.6*	125.8	102.7
CCOC(=O)C1(Cc2ccc(OC)cc2)CCN(C(=O)c2ccoc2C)CC1	-10.0	10.0	98.7	1.63	1	-3.6	x	x	x
Cc1ccc(S(=O)(=O)Nc2ccc(-c3nc4cc(NS(=O)(=O)c5ccc(C)cc5)ccc4o3)cc2)cc1	1.4	-1.4	105.5	0.67	1	-3.7	x	x	x
CCc1ccc(/C=N/NC(=O)c2c[nH]c3ccccc23)s1	-122.5	122.5	153.5*	2.15	0.8	24.5	188.5*	125.8	115.1*
COc1ccc2nc3sc(C(=O)N4CCN(C)CC4)cc3cc2c1	-17.7	17.7	108.6	1.59	1	3.2	x	x	x
Cc1ccc(C(=O)/C=C/Nc2cccc([N+](=O)[O-])c2)o1	-111.5	111.5	153.3*	5.45*	0.4	62.5*	187.4*	124.7	106.4
SMILES	APP 5UTR inh	APP 5'UTR act	STAT1 activator	NF-kB expr up	FLuc act counter	FLuc inh counter	STAT1 act conf	NFkB act	STAT3 act STAT1c
Cn1c(N)c(C(=O)Nc2ccc3ccccc3c2)sc1=S	-143.4	143.4*	172.3*	1.49	1	-4.5	203.5*	132.2	107.0
COc1ccc(CNC(=O)C(c2ccco2)N(C(=O)c2csnn2)c2cccc(C)c2C)cc1 (stereo not given)	15.9	-15.9	100.4	0.91	1	-1.8	x	x	x
CCc1nnc(NC(=O)c2ccncc2)s1	8.3	-8.3	102.6	1.03	1	1.7	x	x	x
CCOC(=O)CC(=O)Nc1nnc(C(C)C)s1	4.0	-4.0	152.4*	1.21	1.1	-5.7	112.0	103.0	102.2
COc1cc(/C=C2\SC(c3ccc(C)cc3)=NC2=O)cc(OC)c1O	-16.4	16.4	97.9	1.09	0.6	36.4	x	x	x
O=C(Nc1nc2ccccc2s1)c1ccc(Cl)s1	-155.6	155.6*	155.5*	4.75*	0.7	32.2	230.6*	141.1*	108.8
CCCCn1c(/C=N/Nc2nc3ccccc3[nH]2)nc2ccccc21	87.5*	-87.5	112.0	0.77	0.9	8.5	x	x	x
C/C(=N\Nc1nc2ccccc2s1)c1cccs1	-176.9	176.9*	164.5*	4.19*	0.4	60.9*	248.9*	121.1	159.5*
COC(=O)c1c(-c2cccnc2)csc1NC(=O)c1cc(C)on1	-130.0	130.0	152.5*	3.13	0.6	36.6	202.1*	137.2*	127.5*
Cc1ccc(NC(=O)c2scc3c2CCCC3)cc1	-195.1	195.1*	155.0*	9.51*	0.2	75.1*	252.0*	126.4	101.7
Nc1ccc2nc(C(F)(F)F)[nH]c2c1	-5.6	5.6	103.1	1.06	1.1	-8.3	x	x	x
COC(=O)c1sccc1-n1cccc1C(=O)C(=O)N1CCOCC1	-11.6	11.6	104.0	1.23	1	0.2	x	x	x
Fc1cccc(NC(=S)NNc2c3ccccc3nc3ccccc23)c1	53.5*	-53.5	97.6	0.73	0.9	5.6	x	x	x
Cc1ccnc(NC(=S)NC(=O)/C=C/c2ccco2)c1	-85.8	85.8	143.6*	2.4	0.6	39.3	x	x	x
FCCCOc1ccc(CN2CCN(c3ccccc3F)CC2)cc1	-5.8	5.8	107.7	1.08	1.1	-7.7	x	x	x
COc1ccc(C(=O)Nc2nc3ccccc3s2)cc1OC	-138.7	138.6*	174.1*	3.6*	0.8	21.3	227.0*	154.6*	113.8*
O=S(=O)(c1ccc(OCC2CO2)cc1)c1ccc(OCC2CO2)cc1 (stereo not given)	3.6	-3.6	108.5	0.92	1	-1.0	x	x	x
